ChEMBL document CHEMBL4190271, “Semisynthesis and Kappa-Opioid Receptor Activity of Derivatives of Columbin, a Furanolactone Diterpene” (J Nat Prod, 2017)

How the values were obtained:
Type in all cases: functional, cell-based
[1] = molecular target: T1, Kappa-type opioid receptor (Homo sapiens, UniProt P41145); experiment: Agonist activity at human kappa-type opioid receptor expressed in CHO-K1 cells assessed as inhibition of forskolin-induced cAMP accumulation up to 50 uM after 30 mins by luminescence-based assay
T1 sequence (P41145 whole entry): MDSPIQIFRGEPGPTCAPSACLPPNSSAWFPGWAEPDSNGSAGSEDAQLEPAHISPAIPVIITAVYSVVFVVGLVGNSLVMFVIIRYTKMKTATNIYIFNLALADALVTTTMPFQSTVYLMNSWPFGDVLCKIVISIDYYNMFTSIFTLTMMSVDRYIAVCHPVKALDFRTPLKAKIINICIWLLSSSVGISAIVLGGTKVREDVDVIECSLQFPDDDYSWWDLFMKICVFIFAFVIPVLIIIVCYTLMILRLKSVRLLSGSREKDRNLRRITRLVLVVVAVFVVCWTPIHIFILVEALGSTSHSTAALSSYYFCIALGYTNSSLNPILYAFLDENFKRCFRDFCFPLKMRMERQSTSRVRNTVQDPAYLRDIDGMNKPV
How it was run: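 CHO-K1 cells stably expressing human κ-opioid receptor; HitHunter cAMP assay, run per the kit directions, measuring inhibition of forskolin-induced cAMP accumulation. Compounds tested up to 50 μM. Reference agonist sets E_max = 100%. EC₅₀ and E_max given as means ± standard error of the mean from n ≥ 2 independent experiments, each in triplicate.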

[2] = molecular target: T1, Kappa-type opioid receptor; experiment: Agonist activity at human kappa-type opioid receptor expressed in CHO-K1 cells assessed as inhibition of forskolin-induced cAMP accumulation after 30 mins by luminescence-based assay
How it was run: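 CHO-K1 cells stably expressing human κ-opioid receptor, tested in a HitHunter cAMP assay for inhibition of forskolin-induced cAMP accumulation, run per the manufacturer's directions. Compounds were tested up to 50 μM. Emax is expressed relative to salvinorin A, set at 100%. EC50 and Emax are given as means ± SEM of at least 2 independent experiments, each run in triplicate.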

[3] = molecular target: T1, Kappa-type opioid receptor; experiment: Agonist activity at human kappa-type opioid receptor expressed in CHO-K1 cells assessed as inhibition of forskolin-induced cAMP accumulation after 30 mins by luminescence-based assay relative to columbin

| Compound | Emax [1] [%] | EC50 [2] [µM] | Emax [2] [%] | fold change (FC) [3] |
| --- | --- | --- | --- | --- |
| CC(=O)O[C@@H]1[C@H]2OC(=O)[C@@](O)([C@@H]1OC(C)=O)[C@]1(C)CC[C@H]3C(=O)O[C@@H](c4ccoc4)C[C@@]3(C)[C@H]21 | 0 | > 50 | – | – |
| CC(=O)O[C@@]12C=C[C@@H](OC1=O)[C@H]1[C@]3(C)C[C@H](c4ccoc4)OC(=O)[C@@H]3CC[C@]12C | – | 8 | 100 | > 6.3 |
| COCO[C@@]12C=C[C@@H](OC1=O)[C@H]1[C@]3(C)C[C@H](c4ccoc4)OC(=O)[C@@H]3CC[C@]12C | – | 12 | 100 | > 4.2 |
| C[C@@]12C[C@H](c3ccoc3Br)OC(=O)[C@@H]1CC[C@]1(C)[C@H]2[C@H]2C=C[C@]1(O)C(=O)O2 | 0 | > 50 | – | – |
| C[C@@]12C[C@H](c3ccoc3)OC(=O)[C@@H]1CC[C@]1(C)[C@H]2[C@H]2C=C[C@]1(OC(=O)/C=C/c1ccccc1)C(=O)O2 | – | 6 | 100 | > 8.3 |
| C[C@@]12C[C@H](c3ccoc3)OC(=O)[C@@H]1CC[C@]1(C)[C@H]2[C@@H]2OC(=O)[C@@]1(O)[C@H](O)[C@@H]2O | – | 16 | 100 | > 3.1 |
| C[C@@]12C[C@H](c3ccoc3)OC(=O)[C@@H]1CC[C@]1(C)[C@H]2[C@H]2CC[C@]1(O)C(=O)O2 | – | 2 | 100 | > 25 |
| C[C@@]12C[C@H](c3ccoc3)OC(=O)[C@@H]1CC[C@]1(C)[C@H]2[C@H]2C=C[C@]1(O)C(=O)O2 | 0 | > 50 | – | – |
| C[C@@]12C[C@H](c3ccoc3Br)OC(=O)[C@@H]1CC[C@]1(C)[C@H]2[C@@H]2OC(=O)[C@@]1(O)[C@@H](Br)[C@@H]2Br | 0 | > 50 | – | – |
